Assay outcomes as filed in PubChem.
hERG protect: shields human hERG channel from block by proarrhythmic agents; activation (rescue from dofetilide block), less the hit threshold, % at 10 µM; Q12809; AID 1511; CHO-hERG, FluxOR thallium flux, dofetilide IC70 present; hit rate 0.51% among 310,000;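 active means activation above the mean of controls blocked by dofetilide plus 5 SD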;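 further: thallium influx through hERG after potassium depolarization seen as dye fluorescence rise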
Target sequence (Q12809 whole entry, looked up): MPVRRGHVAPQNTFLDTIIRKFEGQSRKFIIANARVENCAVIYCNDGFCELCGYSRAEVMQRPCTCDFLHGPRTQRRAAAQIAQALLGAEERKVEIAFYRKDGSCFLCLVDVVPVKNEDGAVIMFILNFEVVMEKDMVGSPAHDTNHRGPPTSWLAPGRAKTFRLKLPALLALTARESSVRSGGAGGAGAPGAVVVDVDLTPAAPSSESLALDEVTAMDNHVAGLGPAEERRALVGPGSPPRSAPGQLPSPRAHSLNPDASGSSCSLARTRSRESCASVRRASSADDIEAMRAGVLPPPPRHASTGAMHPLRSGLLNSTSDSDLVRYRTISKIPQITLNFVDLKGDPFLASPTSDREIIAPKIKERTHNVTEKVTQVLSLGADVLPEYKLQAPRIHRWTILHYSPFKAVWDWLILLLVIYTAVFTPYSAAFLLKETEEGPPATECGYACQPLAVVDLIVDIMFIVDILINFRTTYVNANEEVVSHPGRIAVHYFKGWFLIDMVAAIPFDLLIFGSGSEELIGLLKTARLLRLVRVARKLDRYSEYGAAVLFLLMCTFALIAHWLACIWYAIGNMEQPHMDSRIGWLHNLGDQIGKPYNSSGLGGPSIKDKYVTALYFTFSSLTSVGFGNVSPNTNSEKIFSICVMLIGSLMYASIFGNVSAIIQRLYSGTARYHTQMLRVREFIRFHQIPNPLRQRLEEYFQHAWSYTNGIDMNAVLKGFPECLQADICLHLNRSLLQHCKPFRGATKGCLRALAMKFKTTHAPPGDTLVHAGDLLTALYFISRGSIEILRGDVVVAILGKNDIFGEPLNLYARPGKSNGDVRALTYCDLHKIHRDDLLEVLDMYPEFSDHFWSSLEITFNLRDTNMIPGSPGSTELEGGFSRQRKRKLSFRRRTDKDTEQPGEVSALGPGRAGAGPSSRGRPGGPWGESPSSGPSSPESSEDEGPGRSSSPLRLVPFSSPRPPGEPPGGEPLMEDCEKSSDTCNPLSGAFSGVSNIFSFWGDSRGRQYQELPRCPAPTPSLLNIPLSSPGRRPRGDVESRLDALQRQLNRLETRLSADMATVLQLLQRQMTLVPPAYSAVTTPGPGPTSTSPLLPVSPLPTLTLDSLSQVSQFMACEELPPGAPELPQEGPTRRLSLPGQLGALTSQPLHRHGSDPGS
KCNQ1 pot: human KCNQ1 channel potentiation or activation. P51787. CHO-K1 KCNQ1, thallium flux FluxOR fluorescence; active compounds read high. B-score at 10 µM. hit rate 0.35% among 310,000;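 active means fluorescence ratio B-score, a plate-corrected score, at least three library SD, with initial intensity B-score within 5 SD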
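System: CHO-K1 cells stably expressing KCNQ1 / Medium: assay buffer for compound exposure, DMSO matched across wells / Reagent: thallium- and potassium-containing depolarizing buffer / Compound: one concentration, matched DMSO / Incubation: 20 min compound pretreatment at room temperature / Measured by: kinetic FluxOR fluorescence, 10 s baseline plus 110 s post-stimulus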
KCNK9 block: blocks the human KCNK9 two-pore domain potassium channel. B-score at 10 µM. Q9NPC2. hit rate 1.2% among 310,000. HEK293 KCNK9, FluxOR thallium flux fluorescence; active compounds read low. AID 488922;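 active means ratio B-score over 3 SD below the library mean, with starting fluorescence within 5 SD of its mean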;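 further: negative B-score means less thallium flux so channel inhibition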
KCNQ1 inh: blocks the human KCNQ1 potassium channel. P51787. CHO-K1 KCNQ1, FluxOR thallium flux fluorescence; active compounds read high. B-score at 10 µM. hit rate 1.3% among 310,000;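 active means compounds whose thallium flux B-score, printed positive for inhibition, exceeds three library SD while starting fluorescence stays within three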;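 further: channel opened by potassium depolarization with thallium stimulus after 20 min compound exposure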
Kir21 inh: inhibitors of mouse Kir2.1 inward-rectifier potassium channel; P35561; HEK293-Kir2.1, FluxOR thallium flux fluorescence; active compounds read low; B-score at 10 µM; hit rate 0.85% among 310,000; AID 1672;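 active means fluorescence ratio B-score at or below minus 3 SD of library scores, with starting-brightness B-score within 2 SD, cut at about -4.2 in these data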;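 further: channel flux triggered by added potassium and thallium sulfate stimulus; B-score of peak minus minimum fluorescence over baseline after thallium stimulus; more negative B-score means stronger Kir2.1 block with less thallium influx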
KCNK3 block: human KCNK3 channel inhibition, primary screen; CHO-KCNK3 thallium flux, FluxOR fluorescence; active compounds read low; B-score at 10 µM; hit rate 0.84% among 340,000; AID 602410;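 active means B-score under library mean minus 4 SD, starting fluorescence ratio at most library mean plus 5 SD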;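 further: more negative B-score means stronger inhibition of thallium flux through KCNK3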
KCNQ1 block val: human KCNQ1 channel inhibition, validation assay | shares compounds with KCNQ1 inh | KCNQ1 cell line, FluxOR thallium flux fluorescence | inhibition, % at 10 µM | hit rate 93% among 1,600 | AID 588353;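 active means primary screen active, with duplicate mean exceeding buffer control mean plus 3 SD of buffer wells, cut at about 28% in these data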;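 further: 0% = buffer control ratio and 100% = XE991 inhibitor control ratio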
CHO KCNQ1 ctr: counter-screen for KCNQ1 inhibitors: effect in parental CHO cells. shares compounds with KCNQ1 inh. parental CHO-K1, FluxOR thallium flux fluorescence ratio; active compounds read low; zero means no signal rise above baseline. fluorescence ratio (Tl flux) at 10 µM. hit rate 21% among 1,600;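 active means mean of duplicate thallium-flux fluorescence ratios in parental host cells more than 5 SD below the buffer control mean, cut at about 0.38 in these data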;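 further: ratio is peak minus minimum fluorescence divided by baseline fluorescence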
KCNQ1 ephys val: confirmation of human KCNQ1 potassium channel inhibitors by electrophysiology | shares compounds with KCNQ1 inh | AID 624120 | calls only at 10 µM | hit rate 20% among 490 | KCNQ1-CHO cells, automated patch clamp current;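 active means KCNQ1 current drop exceeding 3 SD of negative control wells, seen in both duplicate runs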;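 further: steady state current during a 2 s step from -80 to +40 mV; negative values mean current inhibition and positive values mean potentiation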
KCNQ2 inh: rat KCNQ2 inhibition in KCNQ1 inhibitor specificity screen; shares compounds with KCNQ1 inh; KCNQ2 cells, FluxOR thallium flux fluorescence; inhibition, % at 10 µM; hit rate 71% among 1,600; AID 651746;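 active means mean percent inhibition of the KCNQ2 thallium signal more than 5 SD above the buffer-only control wells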;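 further: KCNQ2 expressed in CHO cells; 0% = buffer control wells and 100% = XE-991 inhibitor control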
KCNQ1-KCNE1 inh: KCNQ1 inhibitor that also blocks human KCNQ1/KCNE1 channel; shares compounds with KCNQ1 inh; KCNQ1/KCNE1 cells, FluxOR thallium flux fluorescence; inhibition, % at 10 µM; hit rate 77% among 1,600; AID 652147;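 active means mean percent inhibition of duplicate wells above the buffer-only control mean plus 3 SD of those controls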;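 further: 0% = buffer only wells and 100% = XE-991 inhibitor control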
KCNK9 block conf: confirmation of human KCNK9 potassium channel inhibitors; shares compounds with KCNK9 block; HEK293 KCNK9 cells, FluxOR thallium flux fluorescence; inhibition, % at 10 µM; hit rate 43% among 4,900;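 active means thallium signal inhibited by more than 5 SD of the compound-free buffer control wells, on both duplicate plates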;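 further: 0% = assay buffer control wells without compound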
Kir21 sel: mouse Kir2.1 off-target activity of KCNK9 modulators; hit rate 4% among 4,900; shares compounds with KCNK9 block; Kir2.1 cells, FluxOR thallium flux fluorescence; inhibition, % at 10 µM; AID 492993;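 active means thallium signal drop more than 5 SD beyond the mean of the no-compound control wells, seen in both duplicate plates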;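 further: signal is fluorescence rise after thallium addition divided by baseline fluorescence; plate controls were assay buffer only for no effect and full block by chlorpromazine control for full effect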
HEK293 Tl ctr: second counter-screen for KCNK9 modulators: effect in non-induced cells | AID 492997 | non-induced KCNK9-HEK293, FluxOR thallium flux | inhibition, % at 10 µM | shares compounds with KCNK9 block | hit rate 40% among 4,900;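 active means thallium signal drop beyond 5 SD of the untreated control mean, on both duplicate plates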;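 further: plate controls were buffer only IC0 wells for no effect and SID17386958 at its maximal inhibitory level for full effect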
KCNK3 confirm: human KCNK3 channel inhibition, confirmation assay. ratio percent of control, % at 10 µM. shares compounds with KCNK3 block. hit rate 99% among 2,400. CHO-KCNK3 thallium flux, FluxOR fluorescence; 0% buffer, 100% carvedilol maximal block;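 active means ratio percent of control, averaged over triplicates, above buffer control mean plus 5 SD, cut at about 64% in these data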;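 further: ratio is the fluorescence rise from min to max over baseline after thallium stimulus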
KCNK3 uninduced: activity in cells without induced KCNK3 expression; non-induced KCNK3 parental cells, FluxOR thallium flux; active compounds read low; hit rate 40% among 2,400; thallium flux ratio (lower = more inhibition) at 10 µM; shares compounds with KCNK3 block;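 active means thallium flux ratio, averaged over three wells, more than 5 SD below the buffer control mean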;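 further: host cells are CHO cells without KCNK3 induction; ratio is peak minus trough fluorescence over baseline then normalized to buffer controls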
* = called active by the depositor; i = inactive; . = no result shown; + = active, no number. Only some compounds are listed: those with a hit (about 3.7% of all), similar ones and a draw of the others.

SMILES	hERG protect	KCNQ1 pot	KCNK9 block	KCNQ1 inh	Kir21 inh	KCNK3 block	KCNQ1 block val	CHO KCNQ1 ctr	KCNQ1 ephys val	KCNQ2 inh	KCNQ1-KCNE1 inh	KCNK3 confirm	KCNK3 uninduced	others
O=C1NC(=Nc2ccccc2Cl)S/C1=C\c1cc([N+](=O)[O-])ccc1O	-9.6	i	i	23*	-8.48	-13.6*	197.0*	0.17*	.	166.0%*	+	169.0*	0.033*
Cc1ccc(NC(=O)COC(=O)[C@@H]2CCCN2C(=O)c2cccs2)cc1S(=O)(=O)N(C)C	-8.3	i	i	i	1.47	i	.	.	.	.	.	.	.
CC(C)NC(=O)c1sc(=S)n2c1[nH]c(=O)c1ccc(C(=O)NCCc3ccc(Cl)cc3)cc12	-9.9	i	i	16*	3.7	-18.3*	102.5*	0.347*	.	80.7%*	174.0%*	93.3*	i
COc1ccc(N2CCN(c3ncnc4scc(-c5ccccc5)c34)CC2)cc1	-9.3	i	-12.1*	6*	-0.01	-11.1*	93.0*	0.383	i	106.3%*	108.0%*	116.7*	i	KCNK9 block conf=28.5%*;Kir21 sel=i;HEK293 Tl ctr=i
Cc1cc(=O)n(CC(=O)NCCN2CCOCC2)c2c1c(C)nn2-c1ccccc1	-7.6	i	i	i	1.1	i	.	.	.	.	.	.	.
Cc1ccc(N/C(N)=N/c2nc(C)cc(N3CCCCC3)n2)c(C)c1	-22.8	i	i	10*	-2.85	-11.6*	91.0*	0.414	+	89.7%*	51.0%*	116.3*	i
CCC(C)c1ccc(NC(=S)NCc2cccs2)cc1 (stereo unspecified)	-12.1	i	i	7*	-1.51	-9.51*	90.0*	0.508	+	61.3%*	95.0%*	110.7*	i
CC1=CC(C)(C)N(C(=O)c2ccccc2)c2ccc(C)cc21	-11.4	i	i	i	0.72	i	.	.	.	.	.	.	.
CCN=c1scc(-c2ccco2)n1/N=C/c1ccc(OC)c(O)c1	-17.7	i	i	i	-0.02	i	.	.	.	.	.	.	.	KCNK9 block conf=i;Kir21 sel=i;HEK293 Tl ctr=i
CCOC(=O)c1c(CSC(=N)N)n(C)c2cc(Br)c(OC(C)=O)cc12	-20.4	i	i	8*	-6.71	-8.79*	43.0*	0.522	.	60.0%*	78.5%*	117.3*	0.136*
COc1cc2c(cc1OC)C(c1ccc(-c3ccccc3Cl)o1)=NCC2	-31.1	i	i	12*	0.01	-12*	136.5*	0.37*	.	145.0%*	196.5%*	100.7*	0.125*
COc1ccc(C(=O)OC2CCN(c3ncc(C(F)(F)F)cc3Cl)CC2)cc1	-10.3	i	i	i	-0.02	i	.	.	.	.	.	.	.	KCNK9 block conf=i;Kir21 sel=i;HEK293 Tl ctr=i
O=C(C(Cc1ccccc1)n1cccc1)N1CCN(c2cccc(Cl)c2)CC1 (stereo unspecified)	-5.7	i	i	8*	-2.01	-9.19*	115.5*	0.329*	.	117.0%*	158.0%*	98.3*	0.144*
CCCNC(=O)c1onc(CSc2ccc(Cl)cc2)c1C(=O)NC(C)C	-12.8	i	i	i	1.82	i	.	.	.	.	.	.	.	KCNK9 block conf=i;Kir21 sel=i;HEK293 Tl ctr=i
Cc1ccc2c(CN(C)Cc3ccc(OC(F)F)cc3)cc(=O)oc2c1C	-20.8	i	i	11*	0.56	-10.2*	127.5*	0.466	i	101.3%*	135.0%*	126.3*	0.149*
COc1ccc(N2CCN(c3ncnc4scc(-c5ccc(F)cc5)c34)CC2)cc1	-11.0	i	i	8*	0.28	-11*	95.0*	0.361*	.	73.7%*	103.5%*	110.0*	i
COc1cccc(C(=O)N2CCC(C(=O)NCc3ccco3)CC2)c1	-4.9	i	i	i	-0.41	i	.	.	.	.	.	.	.
Cc1cc(C)c(-c2csc(NC(=O)C3=COCCO3)n2)c(C)c1	-5.9	i	i	i	0.02	i	.	.	.	.	.	.	.	KCNK9 block conf=i;Kir21 sel=i;HEK293 Tl ctr=i
c1ccc(CC2CCN(Cc3ccccn3)CC2)cc1	-8.0	i	i	i	0.92	i	.	.	.	.	.	.	.
O=C(OCCN1CCN(c2ncc(C(F)(F)F)cc2Cl)CC1)c1ccc(F)cc1	-7.9	i	i	i	-0.08	i	.	.	.	.	.	.	.
CC1CC(NC(=O)c2cc3c(=O)n4ccccc4nc3n2C)CC(C)(C)C1 (stereo unspecified)	-7.5	i	i	6*	-0.87	-9.23*	38.5*	0.417	.	101.0%*	i	95.7*	i
CN(Cc1ccccc1)c1ncnc2c1cnn2-c1ccccc1	-12.8	i	i	i	-1.4	i	.	.	.	.	.	.	.
CNC(=O)COc1coc(CN2CCN(c3ccc(F)cc3)CC2)cc1=O	-4.9	i	i	i	0.22	i	.	.	.	.	.	.	.
CCN(CC)S(=O)(=O)c1ccc(N2CCOCC2)c(NC(=O)C23CC4CC(CC(Cl)(C4)C2)C3)c1	-9.7	i	i	i	0.65	i	.	.	.	.	.	.	.	KCNK9 block conf=i;Kir21 sel=i;HEK293 Tl ctr=i
COc1ccc(-n2cc(-c3ccccc3)c3c(N4CC(C)OC(C)C4)ncnc32)cc1 (stereo unspecified)	-35.4	i	i	12*	-1.33	-10.8*	121.0*	0.408	i	141.7%*	170.0%*	114.0*	0.133*
